Measured values: the RNAGym collection of RNA variant scans (doi:10.1126/science.aae0568)
Variants at the floor of the assay were thinned out.

B1: tRNA (parent)
chain: GUUCCGUUGGCGUAAUGGUAACGCGUCUCCCUCCUAAGGAGAAGACUGCGGGUUCGAGUCCCGUACGGAACG

Variants of: B1
Assay: yeast fitness relative to wild type (ratio to wild type); higher = fitter; tRNA-Arg(CCU), competitive growth, 37 C, YPD
In short: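 Genotype frequency changes were the basis for Darwinian fitness relative to wild type. The frequencies came from 100-nucleotide paired-end sequencing of gene amplicons from the start population and each end population of pooled yeast strains with tRNA-Arg(CCU) gene variants at the native locus. Competition ran in YPD at 37°C for 24 hours in six replicates, genotypes needed ≥ 100 starting reads, and estimates < 0.5 were set to 0.5.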

G23C U54A and G23C U54G cannot be ordered by yeast fitness: no more than 0.5 for the first, no more than 0.5 for the second.

C24G A37C G67A and C24A A40G C49A A65C cannot be ordered by yeast fitness: no more than 0.5 for the first, no more than 0.5 for the second.

C24G C27U C29G C34G A36G A43U and C24G A45C C49A G52A cannot be ordered by yeast fitness: no more than 0.5 for the first, no more than 0.5 for the second.

C24A A36U A37C and C24A G51A C66U cannot be ordered by yeast fitness: no more than 0.5 for the first, no more than 0.5 for the second.

C24G A36U A43U U64C and C24A A43G A65C cannot be ordered by yeast fitness: no more than 0.5 for the first, no more than 0.5 for the second.

G23U C24G C27U A69C and C24A C30U C34A A45G A57U C62U cannot be ordered by yeast fitness: no more than 0.5 for the first, no more than 0.5 for the second.

C24G A43C G48A G58A G68C and C24G A36C C55G A65G cannot be ordered by yeast fitness: no more than 0.5 for the first, no more than 0.5 for the second.

G23C U47C C60G and C24A A36C A37C C46U C62G cannot be ordered by yeast fitness: no more than 0.5 for the first, no more than 0.5 for the second.

Going from C24A G58A A70G to C24G A45G G51C U54A G56C, the yeast fitness falls from 0.574 to no more than 0.5.

Compared with C24G C27G, G23U C24G C27U C62G C66G is lower in yeast fitness: 0.593 for the first, no more than 0.5 for the second.

Going from C24A C33G A40C C55U G67A to C24G A36C A70C, the yeast fitness rises from no more than 0.5 to 0.567.

First: C24A C31U G56C
Second: C24G A43G G63U U64A
The yeast fitness of the first is lower: no more than 0.5 for the first, 0.577 for the second.

C24G A40U G67C and C24A C49U U59G C62U A70G cannot be ordered by yeast fitness: no more than 0.5 for the first, no more than 0.5 for the second.

Going from C24A C27U C61A to C24G A37C C49U A69U, the yeast fitness rises from no more than 0.5 to 0.545.

C24G A37G A42C A70U and C24G A43C A57U cannot be ordered by yeast fitness: no more than 0.5 for the first, no more than 0.5 for the second.

Compared with C24A C29G C30G C49U, C24G C30A A40C is higher in yeast fitness: no more than 0.5 for the first, 0.547 for the second.

Compared with C24A A37C G38A G58C G63C, C24A U53C is higher in yeast fitness: no more than 0.5 for the first, 0.598 for the second.

C24A C31A C55A and C24A C29G C60U cannot be ordered by yeast fitness: no more than 0.5 for the first, no more than 0.5 for the second.

C24A G63A U64A and C24G A45G U53G cannot be ordered by yeast fitness: no more than 0.5 for the first, no more than 0.5 for the second.

Going from C24G A36G A40C C55G G63C to C24G A65G, the yeast fitness rises from no more than 0.5 to 0.703.

Going from C24A A36C A40G to C24A A43U G48A, the yeast fitness falls from 0.789 to no more than 0.5.

Compared with C24A A43U G48C, C24A G56C is higher in yeast fitness: no more than 0.5 for the first, 0.626 for the second.

First: C24A A36U C61U G67U
Second: C24A U32C
The yeast fitness of the first is lower: 0.608 for the first, 0.612 for the second.

Going from G23U A43C to G23U A43G, the yeast fitness rises from 0.605 to 0.758.

First: C24G A42G A69U
Second: C24A A42U G44A
The yeast fitness of the first is lower: no more than 0.5 for the first, 0.581 for the second.

C24G A36G A70G and C24G A40U A43U C49G G50C C61U C66U cannot be ordered by yeast fitness: no more than 0.5 for the first, no more than 0.5 for the second.

Compared with C24G A45C A69U, G23C U32A A69C is lower in yeast fitness: 0.611 for the first, no more than 0.5 for the second.

G23C U47A A57G G58C and C24G C27U C33U A57C cannot be ordered by yeast fitness: no more than 0.5 for the first, no more than 0.5 for the second.

Compared with C24A A57C C60U G67C, C24A C33A C66A is higher in yeast fitness: no more than 0.5 for the first, 0.533 for the second.

Compared with C24A C29A G44A C46G, C24A A37G C55U C60G is lower in yeast fitness: 0.583 for the first, no more than 0.5 for the second.

Going from C24G A57C U64A to C24G A36U A40U C46G G48C, the yeast fitness rises from no more than 0.5 to 0.557.

Going from C24G A36C C55G to C24G A65U G68A, the yeast fitness falls from 0.587 to no more than 0.5.

C24A G39A C60A and C24A U28C G56A cannot be ordered by yeast fitness: no more than 0.5 for the first, no more than 0.5 for the second.

C24A C31U G38A G58C and C24G C29A A40G G50C cannot be ordered by yeast fitness: no more than 0.5 for the first, no more than 0.5 for the second.

Going from C24A C31G C34U to C24G A36G G39C C55U C66U, the yeast fitness falls from 0.616 to no more than 0.5.

C24A C31U A42C U47C and C24G C29G U32A G52C cannot be ordered by yeast fitness: no more than 0.5 for the first, no more than 0.5 for the second.

Going from C24A C46A A70C to C24G C27G A36U G38C C60G C66A, the yeast fitness falls from 0.851 to no more than 0.5.

Compared with C24A C27U C30U G52C, G23U A37U is lower in yeast fitness: 0.596 for the first, no more than 0.5 for the second.

First: C24A G39C
Second: C24A C27G C29G
The yeast fitness of the first is higher: 0.705 for the first, 0.639 for the second.

C24A C33A C46U G67U and C24A A45G U54C C62U cannot be ordered by yeast fitness: no more than 0.5 for the first, no more than 0.5 for the second.

First: C24A U59G C62U A70G
Second: C24G A36C C46U G52A
The yeast fitness of the first is lower: 0.54 for the first, 0.637 for the second.

C24G A40G A57U G68A and C24A C34U A40C G68C cannot be ordered by yeast fitness: no more than 0.5 for the first, no more than 0.5 for the second.

Compared with C24G A69G, C24G A69U is higher in yeast fitness: 0.503 for the first, 0.658 for the second.

C24A C31G G51C C55U G58C A70U and C24A C27U U54C U59C G68U cannot be ordered by yeast fitness: no more than 0.5 for the first, no more than 0.5 for the second.

First: C24A C30U A36G C46A
Second: G23U U28G
The yeast fitness of the first is higher: 0.579 for the first, 0.552 for the second.

Going from G23U A40G G63A to C24G C29G G39C, the yeast fitness rises from no more than 0.5 to 0.513.

Compared with G23U G63A, C24A C31U A42C U64A is lower in yeast fitness: 0.609 for the first, no more than 0.5 for the second.

Compared with C24A C27U C29G G44C U59C G67A, C24G A37G is higher in yeast fitness: no more than 0.5 for the first, 0.612 for the second.

First: C24G A37C
Second: C24A G48C G67C
The yeast fitness of the first is higher: 0.563 for the first, no more than 0.5 for the second.

Going from C24A C29G C33G to C24G C27G A45C, the yeast fitness falls from 0.619 to no more than 0.5.

Going from C24A U28C U64C C66U to C24A C46U, the yeast fitness rises from no more than 0.5 to 1.1.

First: C24A C46A
Second: C24A C49A C61G
The yeast fitness of the first is higher: 1.01 for the first, no more than 0.5 for the second.

G23C U47G C62G G68A and C24A C55G C60A cannot be ordered by yeast fitness: no more than 0.5 for the first, no more than 0.5 for the second.

Compared with C24A C55G C60G, C24A U26A A43U C55A C66U is lower in yeast fitness: 0.528 for the first, no more than 0.5 for the second.

C24A A37G A57C and C24A C30U A65G A69U cannot be ordered by yeast fitness: no more than 0.5 for the first, no more than 0.5 for the second.

First: G23C U47C
Second: G23C U47A
The yeast fitness of the first is lower: 0.681 for the first, 0.705 for the second.

First: C24G A40C A69C
Second: C24A G41A
The yeast fitness of the first is lower: no more than 0.5 for the first, 0.738 for the second.

C24A C31G C34U G68A and C24A A45G C66U cannot be ordered by yeast fitness: no more than 0.5 for the first, no more than 0.5 for the second.

C24G A37C G58A G68A and C24G A36G A42C C61U C62G cannot be ordered by yeast fitness: no more than 0.5 for the first, no more than 0.5 for the second.

Compared with C24A C29G A43C C60U, C24G A36C A65G A70C is lower in yeast fitness: 0.648 for the first, no more than 0.5 for the second.

Going from C24A A70C to C24G A57G A70G, the yeast fitness falls from 0.8 to no more than 0.5.

G23C U59G C60G and C24A G50A C66U cannot be ordered by yeast fitness: no more than 0.5 for the first, 0.5 for the second.

Going from C24A C29U C61U C66G to G23C U32A, the yeast fitness rises from 0.544 to 0.565.

Compared with G23C U32C, C24G A37G G56A G58A G67A is lower in yeast fitness: 0.72 for the first, no more than 0.5 for the second.

C24A U47A A70U and C24G C29G C49G cannot be ordered by yeast fitness: no more than 0.5 for the first, no more than 0.5 for the second.

C24G A36G G50U U53A and G23U C30A C55G A57C C62G G68C cannot be ordered by yeast fitness: no more than 0.5 for the first, no more than 0.5 for the second.

C24A C29U G50A A65G C66U and C24A G39C A42G cannot be ordered by yeast fitness: no more than 0.5 for the first, no more than 0.5 for the second.

First: C24A C66U
Second: C24G A42U C49U G67C
The yeast fitness of the first is higher: 0.691 for the first, no more than 0.5 for the second.

Compared with C24A C49U C62U, C24A G39C A70C is lower in yeast fitness: 0.654 for the first, 0.601 for the second.

Compared with C24A A57C C61G, C24A C27A U28A is higher in yeast fitness: no more than 0.5 for the first, 0.53 for the second.

G23C U54C U64A G68A and C24A C30G cannot be ordered by yeast fitness: no more than 0.5 for the first, no more than 0.5 for the second.

First: C24G A36G
Second: C24A C33A G51C C62U
The yeast fitness of the first is higher: 0.557 for the first, no more than 0.5 for the second.

Compared with C24A C62U, C24A C62G is lower in yeast fitness: 0.724 for the first, 0.706 for the second.

G23U U28G G50A and C24A G39C A57U A70C cannot be ordered by yeast fitness: no more than 0.5 for the first, no more than 0.5 for the second.

C24A C49A G56C G68C and C24G A40U U47A cannot be ordered by yeast fitness: no more than 0.5 for the first, no more than 0.5 for the second.

First: C24A A42U
Second: C24G A42G A65G
The yeast fitness of the first is higher: 0.659 for the first, no more than 0.5 for the second.

First: C24G C29G C33A G48A C55G
Second: C24A C31U A36G A37G G48A U53G
The yeast fitness of the first is lower: no more than 0.5 for the first, 0.653 for the second.

C24A U64G A70C and C24A C31U A42C C66U cannot be ordered by yeast fitness: no more than 0.5 for the first, no more than 0.5 for the second.

C24G A43C G52C C55U A69C and C24A C33U A57U U59G cannot be ordered by yeast fitness: no more than 0.5 for the first, no more than 0.5 for the second.

First: C24A A40C
Second: C24A A40G
The yeast fitness of the first is higher: 0.658 for the first, 0.551 for the second.

Going from C24A G58A to C24A A37G A57G G63A A65G, the yeast fitness falls from 0.859 to no more than 0.5.

Going from C24G A40C C49A A69U to C24A G25A U47C G52C, the yeast fitness falls from 0.589 to no more than 0.5.

First: C24G C27U U53A
Second: C24A C31A A43U C55U
The yeast fitness of the first is lower: no more than 0.5 for the first, 0.674 for the second.

For C24A U26G, the yeast fitness was 0.655.
